The values below come from ChEMBL document CHEMBL4393742, “Structure-activity analysis of peptidic Chlamydia HtrA inhibitors” (Bioorg Med Chem, 2019).

As a reminder, the IC50 is the concentration at which inhibition is half-maximal.

Experiment [1] has as its system Chlamydia trachomatis 434/Bu. Description: Activation of recombinant chlamydia trachomatis serovar L2 434/Bu/ATCC VR-902B HtrA expressed in Escherichia coli BL21(DE3) using MeOCoum-ENLHLPLPIIF-NH-DNP as fluorescent mimotope at <50 uM preincubated for 20 mins followed by mimotope addition in presence of fluorophore 7-methoxycoumarin-4-acetic acid by plate reader based fluorescence assay.

Experiment [2] concerns Chlamydia trachomatis. Description: Antibacterial activity against Chlamydia trachomatis D/UW-3/Cx strain infected in mouse McCoy cells assessed as inclusion forming units at 100 uM treated 16 hrs post infection measured at 44 hrs post-infection by Evan's blue staining based-confocal microscopic analysis (reference value: 62 +/- 8.5 10^5U/mL). It is filed as functional.
The subject of experiment [3] is Chlamydia trachomatis. Nature of the experiment: Antibacterial activity against Chlamydia trachomatis D/UW-3/Cx infected in mouse McCoy cells assessed as reduction in inclusion forming units at 100 uM treated 16 hrs post infection measured at 44 hrs post-infection by Evan's blue staining based-confocal microscopic analysis (reference value: 62 +/- 8.5 10^5U/mL). The experiment is classed as functional.

The nature of experiment [4]: Inhibition of recombinant chlamydia trachomatis serovar L2 434/Bu/ATCC VR-902B HtrA expressed in Escherichia coli BL21(DE3) using MeOCoum-ENLHLPLPIIF-NH-DNP as fluorescent mimotope preincubated for 20 mins followed by mimotope addition in presence of fluorophore 7-methoxycoumarin-4-acetic acid by plate reader based fluorescence assay. Also noted: species or system Chlamydia trachomatis 434/Bu.

In experiment [5] the target is T1, Neutrophil elastase (Homo sapiens, UniProt P08246).
T1 sequence (P08246 whole entry): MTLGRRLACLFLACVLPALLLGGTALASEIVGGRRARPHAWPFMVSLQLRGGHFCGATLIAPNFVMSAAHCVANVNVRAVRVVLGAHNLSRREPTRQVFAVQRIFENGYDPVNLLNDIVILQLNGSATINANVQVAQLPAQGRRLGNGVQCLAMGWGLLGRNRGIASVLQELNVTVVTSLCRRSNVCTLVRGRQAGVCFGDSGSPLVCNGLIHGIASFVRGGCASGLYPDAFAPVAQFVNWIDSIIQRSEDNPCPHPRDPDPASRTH
Description: Inhibition of human neutrophil elastase using AAPV-pNA as substrate preincubated for 15 mins followed by substrate addition and measured every 15 secs for 5 mins. In short, it runs like this:
(§1)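 Enzyme and inhibitor (in DMSO) were preincubated at 37 °C for 15 min in 0.10 M Tris-HCl, pH 8.1, with 0.02 M CaCl₂. The pNA substrate was added to start the reaction. A405 was monitored every 15 s over 5 min at 37 °C. Runs were in triplicate, and inhibition was expressed as percent enzyme activity remaining.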

Experiment [6] relates to Chlamydia pecorum. Nature of the experiment: Antibacterial activity against Chlamydia pecorum IPA ATCC VR629 infected in mouse McCoy cells assessed as reduction in inclusion forming units at 100 uM treated 16 hrs post infection measured at 44 hrs post-infection by Evan's blue staining based-confocal microscopic analysis (reference value: 342.55646 +/- 6.53872 10^5U/mL). It is filed as functional.

Experiment [7] deals with Chlamydia trachomatis 434/Bu. Description: Potency index, ratio of JO146 IC50 to compound IC50 for inhibition of recombinant chlamydia trachomatis serovar L2 434/Bu/ATCC VR-902B HtrA expressed in Escherichia coli BL21(DE3) using MeOCoum-ENLHLPLPIIF-NH-DNP as fluorescent mimotope preincubated for 20 mins followed by mimotope addition in presence of fluorophore 7-methoxycoumarin-4-acetic acid by plate reader based fluorescence assay.

Experiment [8] concerns the target Trypsin (Homo sapiens, UniProt P07477+P07478+P35030). Nature of the experiment: Inhibition of human trypsin using Nalpha-benzoyl-DL-R-pNA as substrate preincubated for 15 mins followed by substrate addition and measured every 15 secs for 5 mins. The experiment is classed as protein assay. In short, it runs like this: as §1
Experiment [9] in a line: Inhibition of bovine pancreas chymotrypsin using AAPF-pNA as substrate preincubated for 15 mins followed by substrate addition and measured every 15 secs for 5 mins. On the set-up: species or system Bos taurus. The essentials: as §1
Experiment [10] concerns Chlamydia pecorum. Description: Antibacterial activity against Chlamydia pecorum IPA ATCC VR629 infected in mouse McCoy cells assessed as inclusion forming units at 100 uM treated 16 hrs post infection measured at 44 hrs post-infection by Evan's blue staining based-confocal microscopic analysis (reference value: 342.55646 +/- 6.53872 10^5U/mL). The experiment is classed as functional.

Active and inactive are the calls of the source. The calls are words filed in the database; no cut-off is given here.

Regarding `CC(C)C(NC(=O)[C@@H]1CCCN1C(=O)[C@@H](NC(=O)OC(C)(C)C)C(C)C)B(O)O` (some centres not stated), the result in experiment [1] was Active. For the same compound, the Activity in [2] was determined as 0.09939 ×10⁵ U/mL; in experiment [3], 3 log10CFU. For the same compound, the IC50 in experiment [4] is > 500 µM.
With `CC(C)C(NC(=O)[C@@H]1CCCN1C(=O)[C@@H](NC(=O)OC(C)(C)C)C(C)C)C(=O)c1nc2ccccc2s1` (mixture of isomers), the IC50 is 2.6 µM in experiment [5], > 500 µM in experiment [8], 321 µM in experiment [4] and > 500 µM in experiment [9]. The values for the Activity in experiment [6], in experiment [2] and in experiment [10] were 4 log10CFU, 2.539 ×10⁵ U/mL and 0.04744 ×10⁵ U/mL, respectively. Further, the Ratio IC50 in experiment [7] is 1.06.
